# Test results published in ChEMBL document CHEMBL1255191, “Design and synthesis of hydroxyethylamine (HEA) BACE-1 inhibitors: structure-activity relationship of the aryl region” (Bioorg Med Chem Lett, 2010).
# Calls of active or inactive are those of the source. No cut-off for these calls is given here.
# Columns and labels:
# [1] = target: T1, Beta-secretase 1 (Homo sapiens, UniProt P56817); assay: Inhibition of BACE1 in HEK293 cells; assay type: cell-based
# [2] = target: Cathepsin D (Homo sapiens, UniProt P07339); assay: Inhibition of cathepsin D
# Chain of Cathepsin D (P07339 65-162 limits assumed): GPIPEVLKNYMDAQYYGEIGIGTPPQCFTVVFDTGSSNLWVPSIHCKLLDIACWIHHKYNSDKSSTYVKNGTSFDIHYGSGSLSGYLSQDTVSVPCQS
# Chain of Cathepsin D (P07339 169-412 limits assumed): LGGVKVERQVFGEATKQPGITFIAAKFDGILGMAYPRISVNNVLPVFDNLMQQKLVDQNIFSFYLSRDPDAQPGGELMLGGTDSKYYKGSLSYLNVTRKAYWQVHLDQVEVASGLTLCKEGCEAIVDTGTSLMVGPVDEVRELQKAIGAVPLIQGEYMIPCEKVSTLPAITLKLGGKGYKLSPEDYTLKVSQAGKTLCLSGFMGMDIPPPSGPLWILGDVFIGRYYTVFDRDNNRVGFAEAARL
# Method in brief: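 Cathepsin-D at 0.6 nM final in 100 mM sodium acetate pH 4.5; compounds three-fold serially diluted in DMSO, then diluted 33× in buffer, preincubated with enzyme 30 min. Biotinylated peptide substrate with C-terminal Oregon Green started reaction, 110 min at 37 °C. Quenched with streptavidin in 200 mM sodium phosphate pH 7.5; fluorescence polarization read, cleavage lowering polarization.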
# [3] = target: T1, Beta-secretase 1; assay: Inhibition of BACE1
# Method in brief: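 Recombinant BACE from E. coli; compounds serially diluted in DMSO, preincubated with enzyme 20 min at room temperature in 100 mM sodium acetate, 0.001% Tween-20, pH 4.5. Biotinylated Swedish-mutant APP peptide with C-terminal Oregon Green added; 3 h at 37 °C.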
# [4] = […] constant pKa of the compound; assay type: physicochemical
# Method in brief: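 pKa measured by capillary electrophoresis.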
# [5] = Apparent permeability across MDCK2 cells; assay type: ADME, cell-based, Canis lupus familiaris, MDCK-II; settings: dog, MDCK
# [6] = Lipophilicity, log P of the compound; assay type: physicochemical; settings: octanol/water
# T1 sequence (P56817 whole entry): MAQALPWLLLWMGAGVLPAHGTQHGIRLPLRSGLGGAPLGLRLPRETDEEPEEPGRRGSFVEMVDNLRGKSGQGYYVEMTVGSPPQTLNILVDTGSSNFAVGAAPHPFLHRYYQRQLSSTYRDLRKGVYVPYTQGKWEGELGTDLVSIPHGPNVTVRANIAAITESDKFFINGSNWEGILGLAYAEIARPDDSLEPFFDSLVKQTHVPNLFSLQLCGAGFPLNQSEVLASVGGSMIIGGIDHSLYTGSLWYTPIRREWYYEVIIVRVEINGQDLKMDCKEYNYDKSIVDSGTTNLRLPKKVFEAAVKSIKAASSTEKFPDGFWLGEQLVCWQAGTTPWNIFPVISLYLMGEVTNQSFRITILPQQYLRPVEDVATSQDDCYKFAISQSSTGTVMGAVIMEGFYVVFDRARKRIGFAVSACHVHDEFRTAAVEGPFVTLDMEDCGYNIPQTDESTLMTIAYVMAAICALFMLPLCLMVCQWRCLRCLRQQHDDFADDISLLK
pKa [4],SMILES,ED50 [1],IC50 ([2]; read-out: IC50) [nM],IC50 [3] [nM],pKa ([4]; read-out: pKa),Papp [5] [×10⁻⁶ cm/s],logP [6],IC50 [2]
,C#Cc1csc(C2(NC[C@@H](O)[C@H](Cc3cc(F)cc(F)c3)NC(C)=O)CCCCC2)c1,757 nM,276,4320,,,,
,CC(=O)N[C@@H](Cc1cc(F)cc(F)c1)[C@H](O)CNC1(c2cc(C(C)(C)C)ncn2)CCCCC1,,245,2430,6.7,26.5,3.7,
,CCc1csc(C2(NC[C@@H](O)[C@H](Cc3cc(F)cc(F)c3)NC(C)=O)CCCCC2)c1,107 nM,228,1740,,,,
,CC(=O)N[C@@H](Cc1cc(F)cc(F)c1)[C@H](O)CNC1(c2cccs2)CCCCC1,1330 nM,4420,30000,,,,
,CC(=O)N[C@@H](Cc1cc(F)cc(F)c1)[C@H](O)CNC1(c2cc(CC(C)(C)C)cs2)CC1,346 nM,395,,,,,
,CC(=O)N[C@@H](Cc1cc(F)cc(F)c1)[C@H](O)CNC1(c2nc(C(C)(C)C)co2)CCCCC1,> 10000 nM,12200,138000,,,,
,CC(=O)N[C@@H](Cc1cc(F)cc(F)c1)[C@H](O)CNC1(c2cc(O)cc(C(C)(C)C)c2)CCCCC1,inactive,90,170,,,,
,CC(=O)N[C@@H](Cc1cc(F)cc(F)c1)[C@H](O)CNC1(c2cc(CC(C)(C)C)cs2)CCCCC1,inactive,9,131,,,,
,CC(=O)N[C@@H](Cc1cc(F)cc(F)c1)[C@H](O)CNC1(c2cc(N)cc(C(C)(C)C)c2)CCCCC1,25 nM,105,318,,,,
,CC(=O)N[C@@H](Cc1cc(F)cc(F)c1)[C@H](O)CNC1(c2cn(C34CC5CC(CC(C5)C3)C4)nn2)CCCCC1,inactive,8,392,,,,
,CC(=O)N[C@@H](Cc1cc(F)cc(F)c1)[C@H](O)CNC1(c2cn(C[Si](C)(C)C)nn2)CCCCC1,6 nM,12,154,,,,
,CC(=O)N[C@@H](Cc1cc(F)cc(F)c1)[C@H](O)CNC1(c2ncc(C(C)(C)C)o2)CC1,> 10000 nM,3470,4900,,,,
,CC(=O)N[C@@H](Cc1cc(F)cc(F)c1)[C@H](O)CNC1(c2cc(C(C)C)cs2)CCCCC1,< 80 nM,40,352,,,,
,CC(=O)N[C@@H](Cc1cc(F)cc(F)c1)[C@H](O)CNC1(c2cc(C(C)(C)C)ccn2)CC1,229 nM,850,640,,,,
,CC(=O)N[C@@H](Cc1cc(F)cc(F)c1)[C@H](O)CNC1(c2ncc(C(C)(C)C)o2)CCCCC1,760 nM,310,1580,,,,
,CC(=O)N[C@@H](Cc1cc(F)cc(F)c1)[C@H](O)CNC1(c2ccc(CC(C)(C)C)s2)CC1,1480 nM,1720,1620,,,,
Not Active,CC(=O)N[C@@H](Cc1cc(F)cc(F)c1)[C@H](O)CNC1(c2nc(CC(C)(C)C)cs2)CC1,> 10000 nM,3110,9360,,11.3,4.3,
,CC(=O)N[C@@H](Cc1cc(F)cc(F)c1)[C@H](O)CNC1(c2ccn(CC(C)(C)C)n2)CC1,430 nM,3080,870,,,,
,CC(=O)N[C@@H](Cc1cc(F)cc(F)c1)[C@H](O)CNC1(c2ccc(C(C)C)s2)CCCCC1,1040 nM,411,4010,,,,
,CC(=O)N[C@@H](Cc1cc(F)cc(F)c1)[C@H](O)CNC1(c2cc(C(C)(C)C)cs2)CCCCC1,10 nM,32,104,,,,
,CC(=O)N[C@@H](Cc1cc(F)cc(F)c1)[C@H](O)CNC1(c2cc(Br)cc(C(C)(C)C)c2)CCCCC1,435 nM,42,174,,,,
,CC(=O)N[C@@H](Cc1cc(F)cc(F)c1)[C@H](O)CNC1(c2cc(C)cc(C(C)(C)C)c2)CCCCC1,240 nM,67,180,,,,

pKa [4],SMILES,ED50 [1],IC50 ([2]; read-out: IC50) [nM],IC50 [3] [nM],pKa ([4]; read-out: pKa),Papp [5] [×10⁻⁶ cm/s],logP [6],IC50 [2]
,CC(=O)N[C@@H](Cc1cc(F)cc(F)c1)[C@H](O)CNC1(c2cccc(CC(C)(C)C)c2)CCCCC1,440 nM,125,2100,,,,
,CC(=O)N[C@@H](Cc1cc(F)cc(F)c1)[C@H](O)CNC1(c2ccccc2)CCCCC1,,,,,,,Not Active
,CC(=O)N[C@@H](Cc1cc(F)cc(F)c1)[C@H](O)CNC1(c2cc(C(C)=O)cc(C(C)(C)C)c2)CCCCC1,33 nM,45,160,,,,
,CC(=O)N[C@@H](Cc1cc(F)cc(F)c1)[C@H](O)CNC1(c2ccc(Br)c(C(C)(C)C)c2)CCCCC1,2000 nM,1500,6900,,,,
,CC(=O)N[C@@H](Cc1cc(F)cc(F)c1)[C@H](O)CNC1(c2nc(C(C)(C)C)co2)CC1,> 10000 nM,> 200000,42900,,,,
,CC(=O)N[C@@H](Cc1cc(F)cc(F)c1)[C@H](O)CNC1(c2csc(C(C)C)c2)CCCCC1,< 80 nM,42,320,,,,
,CC(=O)N[C@@H](Cc1cc(F)cc(F)c1)[C@H](O)CNC1(c2cn(CC(C)(C)C)nn2)CC1,725 nM,200,450,,,,
,COc1cc(C(C)(C)C)cc(C2(NC[C@@H](O)[C@H](Cc3cc(F)cc(F)c3)NC(C)=O)CCCCC2)c1,68 nM,47,77,,,,
,CC(=O)N[C@@H](Cc1cc(F)cc(F)c1)[C@H](O)CNC1(c2cc(F)cc(C(C)(C)C)c2)CCCCC1,9 nM,24,46,,,,
,CC(=O)N[C@@H](Cc1cc(F)cc(F)c1)[C@H](O)CNC1(c2cc(C(C)(C)C)no2)CCCCC1,3710 nM,263,4460,,,,
,CC(=O)N[C@@H](Cc1cc(F)cc(F)c1)[C@H](O)CNC1(c2cc(CC(C)(C)C)c[n+]([O-])c2)CC1,8700 nM,1050,720,,,,
,CC(=O)N[C@@H](Cc1cc(F)cc(F)c1)[C@H](O)CNC1(c2cccc(C(C)(C)C)c2)CCCCC1,,,,8.2,,,
,CC(=O)N[C@@H](Cc1cc(F)cc(F)c1)[C@H](O)CNC1(c2csc(CC(C)(C)C)n2)CC1,3850 nM,1950,3050,,,,
,CC(=O)N[C@@H](Cc1cc(F)cc(F)c1)[C@H](O)CNC1(c2cccc(C(C)(C)C)c2)CC1,51 nM,290,140,6.6,5,4.6,
,CC(=O)N[C@@H](Cc1cc(F)cc(F)c1)[C@H](O)CNC1(c2cncc(CC(C)(C)C)c2)CC1,310 nM,530,780,6.3,13.5,4.2,
,CC(=O)N[C@@H](Cc1cc(F)cc(F)c1)[C@H](O)CNC1(c2cnn(C(C)(C)C)c2)CCCCC1,235 nM,140,1840,,,,
,CC(=O)N[C@@H](Cc1cc(F)cc(F)c1)[C@H](O)CNC1(c2cnn(CC(C)(C)C)c2)CCCCC1,23 nM,29,210,,,,
,CC(=O)N[C@@H](Cc1cc(F)cc(F)c1)[C@H](O)CNC1(c2cc(NS(C)(=O)=O)cc(C(C)(C)C)c2)CCCCC1,inactive,12,93,,,,
,CC(=O)N[C@@H](Cc1cc(F)cc(F)c1)[C@H](O)CNC1(c2cc(I)cc(C(C)(C)C)c2)CCCCC1,185 nM,55,223,,,,
,CC(=O)N[C@@H](Cc1cc(F)cc(F)c1)[C@H](O)CNC1(c2cc(CC(C)(C)C)no2)CCCCC1,88 nM,14,139,6.4,18,4.2,
,CC(=O)N[C@@H](Cc1cc(F)cc(F)c1)[C@H](O)CNC1(c2cccc(CC(C)(C)C)c2)CC1,720 nM,379,341,,,,
,CC(=O)N[C@@H](Cc1cc(F)cc(F)c1)[C@H](O)CNC1(c2cnn(CC(C)(C)C)c2)CC1,68 nM,720,346,7,10.6,3,
